These results are taken from ChEMBL document CHEMBL1153083, “Antiprotozoal, anticancer and antimicrobial activities of dihydroartemisinin acetal dimers and monomers” (Bioorg Med Chem, 2009).

Active and inactive are the calls of the source. The calls are words filed in the database; no cut-off is given here. Bounds are passed on as bounds.

The test system of one series is Nakaseomyces glabratus. Briefly: Antifungal activity against Candida glabrata ATCC 90030 by modified CLSI/NCCLS method. Type of series: functional, organism-based.
The test system of the next series is Leishmania donovani. The experiment in a line: Antileishmanial activity against Leishmania donovani promastigotes after 48 hrs by alamar blue assay. The series is classed as functional, organism-based. The conditions noted are these: for IC50: read-out: IC50. A general note: Resazurin is reduced to fluorescent resorufin, in cell work by metabolically active cells.

In series [1] the test system is Plasmodium falciparum. Briefly: Antiplasmodial activity against Plasmodium falciparum W2 infected in RBCs by parasitic LDH release assay. The series is classed as functional, organism-based. A digest of the protocol:
(§1)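 Infected erythrocytes at 2% parasitemia and 2% hematocrit, in RPMI 1640 with 10% human serum and amikacin 60 μg/mL, were exposed to serial dilutions under N2/O2/CO2 (90:5:5) at 37°C for 72 h. LDH was read with Malstat reagent (30 min), then NBT/PES in the dark (60 min), stopped with 5% acetic acid, at 650 nm. IC50 came from percent growth dose-response curves.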

For series [2], the system named is Plasmodium falciparum. The experiment in a line: Antiplasmodial activity against Plasmodium falciparum D6 infected in RBCs by parasitic LDH release assay. Type of series: functional, organism-based. The method in brief: as §1
On the technique in general: LDH in the medium is a marker of cell lysis.

Series [3] can be described thus: Selectivity index, ratio of TC50 for african green monkey (Cercopithecus aethiops) Vero cells to IC50 for Plasmodium falciparum W2. Type of series: toxicity, cell-based.
In another series the test system is Cryptococcus neoformans. Briefly: Antifungal activity against Cryptococcus neoformans ATCC 90113 by modified CLSI/NCCLS method. Type of series: functional, organism-based.
Series [4] can be described thus: Selectivity index, ratio of TC50 for african green monkey (Cercopithecus aethiops) Vero cells to IC50 for Plasmodium falciparum D6. The series is classed as toxicity, cell-based.
The test system of another series is Staphylococcus aureus. The experiment in a line: Antibacterial activity against methicillin-resistant Staphylococcus aureus ATCC 43300 by modified CLSI/NCCLS method. The series is classed as functional, organism-based.
A further series deals with Pichia kudriavzevii. Briefly: Antifungal activity against Candida krusei ATCC 6258 by modified CLSI/NCCLS method. Type of series: functional, organism-based. The conditions noted are these: Pichia kudriavzevii, ATCC 6258; read-out: IC50.
The test system of another series is Aspergillus fumigatus. Briefly: Antifungal activity against Aspergillus fumigatus ATCC 90906 by modified CLSI/NCCLS method. Type of series: functional, organism-based.
The next series relates to Candida albicans. Briefly: Antifungal activity against Candida albicans ATCC 90028 by modified CLSI/NCCLS method. The series is classed as functional, organism-based.
Series [5] concerns Mycobacterium intracellulare. The experiment in a line: Antibacterial activity against Mycobacterium intracellular ATCC 23068 by Franzblau method. Type of series: functional, organism-based.
Series [6] in a line: Toxicity against african green monkey Vero cells. The series is classed as cell-based. Particulars: chlorocebus sabaeus. A digest of the protocol:
(§2)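 Cells seeded at 25,000 per well and incubated 24 h, then exposed to samples for 48 h. Viable cells were counted by neutral red, with DMSO as vehicle control. IC50 or TC50 values were derived from logarithmic plots of growth inhibition versus concentration.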

Series [7] can be described thus: Toxicity against pig LLC-PK11 cells after 48 hrs by neutral red assay. The series is classed as cell-based, Sus scrofa. The conditions noted are these: LLC-PK11 cells, read-out: TC50. The method in brief:
as §2

The nature of series [8]: Toxicity against african green monkey Vero cells after 48 hrs by neutral red assay. The series is classed as cell-based. The conditions noted are these: chlorocebus sabaeus, Vero cells; read-out: TC50. The method in brief: as §2
Another series relates to SK-MEL. Briefly: Cytotoxicity against human SK-MEL cells after 48 hrs by neutral red assay. The series is classed as functional, cell-based. Particulars: Homo sapiens, SK-MEL, 48 h; read-out: IC50. A digest of the protocol: as §2
Where [9] appears, read: Candida albicans, ATCC 90028, read-out: IC50.
Where [10] appears, read: Mycobacterium intracellulare, ATCC 23068, read-out: IC50.

The IC50 is the concentration at which inhibition is half-maximal. As a reminder, the IC90 is the concentration at which the effect reaches the 90% level. `C[C@H]1[C@@H](O)O[C@@H]2O[C@@]3(C)CC[C@H]4[C@H](C)CC[C@@H]1[C@@]24OO3` [ARTENIMOL]: the IC50 result in the series with Nakaseomyces glabratus is “Not Active”; in the series on Leishmania donovani (Leishmania donovani, 48 h), 87900 nM; with Plasmodium falciparum [1], 14.1 nM; in the series on Plasmodium falciparum [2] it was 14.8 nM; with Cryptococcus neoformans it was 280 nM; in the series on Staphylococcus aureus, “Not Active”. In addition, the concentration for half-maximal inhibition (IC50) with Pichia kudriavzevii is 28100 nM; with Aspergillus fumigatus it was “Not Active”; in the series with Candida albicans (setting [9]) it was 880 nM; in series [5] it was “Not Active”. Moreover, the IC90 result in the series on Leishmania donovani is “inactive”. Also, the selectivity ratio was 100 in series [3] and 95 in [4]. The same molecule registered a CC50 in series [6] of 1410 nM.

For `CC1=CO[C@@H]2O[C@]3(C)CC[C@H]4[C@H](C)CC[C@@H]1[C@@]24OO3` [ANHYDRODIHYDROARTEMISININ], the IC50 result in the series with Nakaseomyces glabratus was “Not Active”; in the series on Leishmania donovani (Leishmania donovani, 48 h), 30000 nM; with Plasmodium falciparum [1] it was 25.5 nM; in the series with Plasmodium falciparum [2], 15.8 nM; in the series with Cryptococcus neoformans it was 300 nM; in the series on Staphylococcus aureus, “Not Active”. In addition, the IC50 with Pichia kudriavzevii is 56300 nM; in the series with Aspergillus fumigatus, “Not Active”; in the series with Candida albicans, “Not Active”; in series [5] (setting [10]), 56300 nM. Also, in the series with Leishmania donovani, the IC90 entry was “inactive”. Besides, the selectivity ratio is above 70 in series [3] and above 113 in series [4]. This molecule came in with a CC50 in series [6] above 1790 nM.

Consider `CC(=O)O[C@H]1C(=O)[C@@]2(C)[C@H]([C@H](OC(=O)c3ccccc3)[C@]3(O)C[C@H](OC(=O)[C@H](O)[C@@H](NC(=O)c4ccccc4)c4ccccc4)C(C)=C1C3(C)C)[C@]1(OC(C)=O)CO[C@@H]1C[C@@H]2O` [PACLITAXEL], for which the results for the CC50 at 48 h in series [7] and in series [8] were 4390 nM and 530 nM, respectively. In the series on SK-MEL, the IC50 is 4100 nM.

For the molecule `O=C(O)c1cn(C2CC2)c2cc(N3CCNCC3)c(F)cc2c1=O` [CIPROFLOXACIN], the IC50 in series [5] (setting [10]) was 1270 nM.

Regarding `C[C@@H]1CC[C@H]2[C@@H](C)C(=O)O[C@@H]3O[C@@]4(C)CC[C@@H]1[C@]32OO4` [ARTEMISININ], the concentration for half-maximal inhibition (IC50) result in the series with Nakaseomyces glabratus was “Not Active”; in the series on Leishmania donovani (Leishmania donovani, 48 h), 40700 nM; in the series on Plasmodium falciparum [1], 42.5 nM; in the series with Plasmodium falciparum [2] it was 32.9 nM; in the series on Cryptococcus neoformans it was 250 nM; in the series on Staphylococcus aureus, “Not Active”. For the same molecule, the IC50 is 14200 nM in the series on Pichia kudriavzevii, “Not Active” with Aspergillus fumigatus, “Not Active” in the series on Candida albicans and “Not Active” in series [5]. The IC90 entry in the series with Leishmania donovani is “inactive”. Besides, the values for the selectivity ratio in series [3] and in series [4] were above 40 and above 51, respectively. In addition, the CC50 in [6] was above 1680 nM.

Regarding `CCN(CC)CCCC(C)Nc1ccnc2cc(Cl)ccc12` (stereo not given) [CHLOROQUINE], in series [6], the CC50 is above 14900 nM.

On to `C[C@@H]1[C@H](O)[C@@H](C)/C=C/C=C/C=C/C=C/C=C/C=C/C=C/[C@H](O[C@@H]2O[C@H](C)[C@@H](O)[C@H](N)[C@@H]2O)C[C@@H]2O[C@](O)(C[C@@H](O)C[C@@H](O)[C@H](O)CC[C@@H](O)C[C@@H](O)CC(=O)O[C@H]1C)C[C@H](O)[C@H]2C(=O)O` [AMPHOTERICIN B], for which the IC50 in the series with Nakaseomyces glabratus (Nakaseomyces glabratus, ATCC 90030, read-out: IC50) was 460 nM; in the series on Cryptococcus neoformans it was 780 nM; in the series with Pichia kudriavzevii, 850 nM; in the series on Aspergillus fumigatus (Aspergillus fumigatus, ATCC 90906, read-out: IC50), 1120 nM; in the series with Candida albicans (setting [9]), 370 nM. The IC90 in the series with Leishmania donovani (Leishmania donovani, 48 h) was found to be 400 nM.

For `N=C(N)c1ccc(OCCCCCOc2ccc(C(=N)N)cc2)cc1` [PENTAMIDINE], in the series with Leishmania donovani (Leishmania donovani, 48 h), the concentration for an effect of 90% (IC90) was 6400 nM and the half-maximal inhibitory concentration (IC50) is 2800 nM.
